The source of these data is ChEMBL document CHEMBL1240360, “TMC278, a next-generation nonnucleoside reverse transcriptase inhibitor (NNRTI), active against wild-type and NNRTI-resistant HIV-1” (Antimicrob Agents Chemother, 2010).

The subject of data set [1] is Human immunodeficiency virus 1. Description: Antiviral activity against Human immunodeficiency virus 1 subtype A1 infected in human MT4 cells assessed as reduction in virus induced cytopathicity. The data set is classed as functional, organism-based. To be noted: Human immunodeficiency virus 1, subtype A1, MT4. Summed up: (§1)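 Recombinant viruses were made by recombining patient-derived HIV-1 RT-PR sequences into an RT-PR-deleted HXB2 proviral clone transfected into MT4 cells. Subtype was assigned from PR/RT sequence by Smith-Waterman alignment to HXB2. MT4 cells (1.5 × 10^5/ml) were infected at MOI 0.01 with serially diluted compound for 5 days at 37°C. Viability was read by MTT and EC50 derived.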
(Protection from cytopathic effect is a common read-out in antiviral testing.)

Data set [2] relates to Human immunodeficiency virus 1. As to the kind of experiment: Antiviral activity against Human immunodeficiency virus 1 3B infected in human MT4 cells assessed as reduction in virus induced cytopathicity. The data set is classed as functional, organism-based. Summed up: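 MT4 cells (1.5 × 10^5/ml) infected with HIV-1 IIIB at MOI 0.01 and added to serially diluted compound. Cultures incubated 5 days at 37°C under 5% CO2. Cell viability, as protection from virus-induced killing, read by MTT tetrazolium colorimetry. EC50 reported as median with first to third quartiles over n experiments.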

The test system of data set [3] is Human immunodeficiency virus 1. As to the kind of experiment: Antiviral activity against Human immunodeficiency virus 1 subtype AE infected in human MT4 cells assessed as reduction in virus induced cytopathicity. The data set is classed as functional, organism-based. Summed up:
as §1

For data set [4], the system named is Human immunodeficiency virus 1. As to the kind of experiment: Antiviral activity against Human immunodeficiency virus 1 subtype C infected in human MT4 cells assessed as reduction in virus induced cytopathicity. In kind it is functional, organism-based. The method in brief: as §1
For data set [5], the system named is Human immunodeficiency virus 1. Description: Antiviral activity against Human immunodeficiency virus 1 subtype BG infected in human MT4 cells assessed as reduction in virus induced cytopathicity. In kind it is functional, organism-based. Summed up:
as §1

Data set [6] deals with Human immunodeficiency virus 1. As to the kind of experiment: Antiviral activity against Human immunodeficiency virus 1 subtype F1 infected in human MT4 cells assessed as reduction in virus induced cytopathicity. The data set is classed as functional, organism-based. Conditions: Human immunodeficiency virus 1, subtype F1, MT4. Summed up:
as §1

Data set [7] concerns Human immunodeficiency virus 1. As to the kind of experiment: Antiviral activity against Human immunodeficiency virus 1 subtype AG infected in human MT4 cells assessed as reduction in virus induced cytopathicity. The data set is classed as functional, organism-based. The method in brief: as §1
The subject of data set [8] is Human immunodeficiency virus 1. As to the kind of experiment: Antiviral activity against Human immunodeficiency virus 1 subtype G infected in human MT4 cells assessed as reduction in virus induced cytopathicity. The data set is classed as functional, organism-based. Summed up:
as §1

The next data set relates to MT4. As to the kind of experiment: Cytotoxicity against human MT4 cells by cell based assay. The method in brief: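 Cytotoxicity in MT4 cells from cell-based assays gave a 50% cytotoxic concentration, reported as a median with first- to third-quartile values over the stated number of experiments.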
The test system of data set [9] is Human immunodeficiency virus 2. Description: Antiviral activity against Human immunodeficiency virus 2 ROD infected in human MT4 cells assessed as reduction in virus induced cytopathicity. To be noted: Human immunodeficiency virus 2, ISOLATE ROD. The data set is classed as functional, organism-based. The method in brief:
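MT4 cells (1.5 × 10^5/ml) infected with HIV (MOI 0.01) were added to serial compound dilutions and incubated 5 days at 37°C in 5% CO2. Protection from virus-induced cell death was read by MTT tetrazolium colorimetry, giving an EC50 in micromolar.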

In data set [10] the test system is Human immunodeficiency virus 1. As to the kind of experiment: Antiviral activity against Human immunodeficiency virus 1 subtype D infected in human MT4 cells assessed as reduction in virus induced cytopathicity. The data set is classed as functional, organism-based. The method in brief:
as §1

Data set [11] has as its system Human immunodeficiency virus 1. As to the kind of experiment: Antiviral activity against Human immunodeficiency virus 1 subtype (H) infected in human MT4 cells assessed as reduction in virus induced cytopathicity. The data set is classed as functional, organism-based. Summed up: as §1
Data set [12] relates to Human immunodeficiency virus 1. As to the kind of experiment: Antiviral activity against Human immunodeficiency virus 1 subtype A isolate 92RW020 infected in human PBMC cells by cell based assay. To be noted: Human immunodeficiency virus 1, subtype A isolate 92RW020, PBMC.
Data set [13] deals with Human immunodeficiency virus 1. Description: Antiviral activity against Human immunodeficiency virus 1 subtype E isolate 92TH006 infected in human PBMC cells by cell based assay. To be noted: Human immunodeficiency virus 1, subtype E 92TH006, PBMC.
For data set [14], the system named is Human immunodeficiency virus 1. As to the kind of experiment: Antiviral activity against Human immunodeficiency virus 1 subtype O isolate BCF03 infected in human PBMC cells by cell based assay. Conditions: Human immunodeficiency virus 1, subtype O isolate BCF03, PBMC.
For data set [15], the system named is Human immunodeficiency virus 1. Description: Antiviral activity against Human immunodeficiency virus 1 subtype G isolate G3 infected in human PBMC cells by cell based assay. Conditions: Human immunodeficiency virus 1, subtype G isolate G3, PBMC.
Data set [16] concerns Human immunodeficiency virus 1. Description: Antiviral activity against Human immunodeficiency virus 1 subtype O misolate BCF01 infected in human PBMC cells by cell based assay. To be noted: Human immunodeficiency virus 1, subtype O isolate BCF01, PBMC.
Data set [17] relates to Human immunodeficiency virus 1. As to the kind of experiment: Antiviral activity against Human immunodeficiency virus 1 subtype C isolate 93MW959 infected in human PBMC cells by cell based assay. To be noted: Human immunodeficiency virus 1, subtype C isolate 93MW959, PBMC.
The test system of data set [18] is Human immunodeficiency virus 1. As to the kind of experiment: Antiviral activity against Human immunodeficiency virus 1 subtype B isolate JR-CSF infected in human PBMC cells by cell based assay.
Data set [19] relates to Human immunodeficiency virus 1. As to the kind of experiment: Antiviral activity against Human immunodeficiency virus 1 subtype D isolate 92UG001 infected in human PBMC cells by cell based assay. To be noted: Human immunodeficiency virus 1, subtype D isolate 92UG001, PBMC.
Data set [20] relates to Human immunodeficiency virus 1. As to the kind of experiment: Antiviral activity against Human immunodeficiency virus 1 subtype E isolate CMU08 infected in human PBMC cells by cell based assay. Conditions: Human immunodeficiency virus 1, subtype E isolate CMU08, PBMC.
The subject of data set [21] is Human immunodeficiency virus 1. Description: Antiviral activity against Human immunodeficiency virus 1 subtype C isolate 92BR025 infected in human PBMC cells by cell based assay. To be noted: Human immunodeficiency virus 1, subtype C isolate 92BR025, PBMC.
The subject of data set [22] is Human immunodeficiency virus 1. As to the kind of experiment: Antiviral activity against Human immunodeficiency virus 1 subtype E isolate 93TH073 infected in human PBMC cells by cell based assay. Conditions: Human immunodeficiency virus 1, subtype E 93TH073, PBMC.
Data set [23] concerns Human immunodeficiency virus 1. As to the kind of experiment: Antiviral activity against Human immunodeficiency virus 1 subtype B isolate 93BR021 infected in human PBMC cells by cell based assay. Conditions: Human immunodeficiency virus 1, subtype B isolate 93BR021, PBMC.
Data set [24] concerns Human immunodeficiency virus 1. As to the kind of experiment: Antiviral activity against Human immunodeficiency virus 1 subtype C isolate 93IN101 infected in human PBMC cells by cell based assay. Conditions: Human immunodeficiency virus 1, subtype C isolate 93IN101, PBMC.
Data set [25] concerns Human immunodeficiency virus 1. As to the kind of experiment: Antiviral activity against Human immunodeficiency virus 1 subtype D isolate 92UG024 infected in human PBMC cells by cell based assay. To be noted: Human immunodeficiency virus 1, subtype D 92UG024, PBMC.
Data set [26] has as its system Human immunodeficiency virus 1. As to the kind of experiment: Antiviral activity against Human immunodeficiency virus 1 subtype G isolate JV1083 infected in human PBMC cells by cell based assay. Conditions: Human immunodeficiency virus 1, subtype G isolate JV1083, PBMC.
Data set [27] concerns Human immunodeficiency virus 1. As to the kind of experiment: Antiviral activity against Human immunodeficiency virus 1 subtype O isolate BCF02 infected in human PBMC cells by cell based assay. Conditions: Human immunodeficiency virus 1, subtype O isolate BCF02, PBMC.
For data set [28], the system named is Human immunodeficiency virus 1. Description: Antiviral activity against Human immunodeficiency virus 1 subtype F isolate 93BR029 infected in human PBMC cells by cell based assay. Conditions: Human immunodeficiency virus 1, subtype F isolate 93BR029, PBMC.
The test system of data set [29] is Human immunodeficiency virus 1. Description: Antiviral activity against Human immunodeficiency virus 1 subtype F isolate 93BR020 infected in human PBMC cells by cell based assay. To be noted: Human immunodeficiency virus 1, subtype F isolate 93BR020, PBMC.
Data set [30] relates to Human immunodeficiency virus 1. Description: Antiviral activity against Human immunodeficiency virus 1 subtype A isolate 92UG037 infected in human PBMC cells by cell based assay. Conditions: Human immunodeficiency virus 1, subtype A isolate 92UG037, PBMC.
The subject of data set [31] is Human immunodeficiency virus 1. As to the kind of experiment: Antiviral activity against Human immunodeficiency virus 1 subtype B isolate WEJO infected in human PBMC cells by cell based assay.
Data set [32] relates to Human immunodeficiency virus 1. Description: Antiviral activity against Human immunodeficiency virus 1 subtype F isolate 93BR019 infected in human PBMC cells by cell based assay. To be noted: Human immunodeficiency virus 1, subtype F isolate 93BR019, PBMC.
For data set [33], the system named is Human immunodeficiency virus 1. Description: Antiviral activity against Human immunodeficiency virus 1 subtype D isolate 92UG035 infected in human PBMC cells by cell based assay. To be noted: Human immunodeficiency virus 1, subtype D 92UG035, PBMC.
Data set [34] concerns Human immunodeficiency virus 1. Description: Antiviral activity against Human immunodeficiency virus 1 subtype G isolate RU132 infected in human PBMC cells by cell based assay. Conditions: Human immunodeficiency virus 1, subtype G isolate RU132, PBMC.
Data set [35] has as its system Human immunodeficiency virus 1. Description: Antiviral activity against Human immunodeficiency virus 1 subtype A isolate 92UG029 infected in human PBMC cells by cell based assay. Conditions: Human immunodeficiency virus 1, subtype A isolate 92UG029, PBMC.

What is called EC50 is the concentration needed to bring the measured effect to its halfway point. As for `Cc1ccnc2c1NC(=O)c1cccnc1N2C1CC1` [NEVIRAPINE], the 50% effective concentration (EC50) in [1] was 9.32 nM; in [2], 34.1 nM; in data set [3], 8.94 nM; in data set [4], < 4.88 nM; in [5] it was 26 nM; in data set [6], 14.9 nM. Also, the half-maximal effective concentration (EC50) in data set [7] is 14.4 nM; in data set [8], 24.6 nM; in [9], > 31200 nM; in [10] it was 24.2 nM; in data set [11], 34.1 nM. The Activity with MT4 is > 32 µM.
Regarding `Cc1cc(C#N)cc(C)c1Oc1nc(Nc2ccc(C#N)cc2)nc(N)c1Br` [ETRAVIRINE], the concentration for a half-maximal effect (EC50) in data set [12] stood at 0.48 nM; in [1] it was 1.39 nM; in data set [2], 2.73 nM; in data set [13], 0.5 nM; in data set [3], 0.65 nM; in data set [14] it was 149 nM. For the same compound, the EC50 in data set [15] came to 0.66 nM; in data set [4] it was 0.52 nM; in data set [5] it was 0.67 nM; in data set [6], 0.35 nM; in [16], 16.4 nM; in data set [17] it was 1.01 nM. Also, the EC50 was found to be 1.02 nM in data set [18]; 0.46 nM in data set [7]; 0.9 nM in data set [19]; 0.24 nM in data set [8]; 3.47 nM in data set [20]; 1.7 nM in [21]. For the same compound, the EC50 came out at 0.21 nM in data set [22]; 1.35 nM in data set [23]; 2.72 nM in [24]; 3.18 nM in [25]; 1.45 nM in [26]; 5670 nM in data set [9]. The EC50 in [27] was 52.8 nM; in data set [28], 1.06 nM; in data set [29], 1.08 nM; in [30], 1.42 nM; in [31], 0.43 nM; in data set [32], 0.46 nM. Further, the concentration giving a half-maximal response (EC50) in data set [10] is 1.13 nM; in data set [33], 0.44 nM; in data set [34] it was 1.7 nM; in data set [35], 1.45 nM; in data set [11], 0.51 nM. In the data set on MT4, the Activity was > 64 µM.
Regarding `O=C1Nc2ccc(Cl)cc2[C@@](C#CC2CC2)(C(F)(F)F)O1` [EFAVIRENZ], the Activity in the data set on MT4 turned out to be 40.02 µM. The EC50 in data set [9] came out at 24800 nM.
